Broadly, the IC90 is the point of the concentration-response curve where the effect stands at 90%. Usually IC50 stands for the concentration needed to halve the response being measured. The MFC is the lowest tested concentration that kills the fungus rather than only halting it. In general, MIC refers to the lowest concentration found to suppress growth.

≈ marks a conversion by molar mass, not a printed value. Calls of active or inactive are those of the source. Unless noted, the calls are words filed in the database; no cut-off is given here.

Results on 18 compounds are retold here after ChEMBL document CHEMBL2021883, “Amino acid, dipeptide and pseudodipeptide conjugates of ring-substituted 8-aminoquinolines: synthesis and evaluation of anti-infective, β-haematin inhibition and cytotoxic activities” (Eur J Med Chem, 2012).

For one assay, the system named is Leishmania donovani. As to the kind of experiment: Antileishmanial activity against Leishmania donovani promastigote by Alamar Blue assay. It is filed as functional, organism-based. A general note: The colour change of resazurin is a common sign of viable cells or microbes.
Assay [1] deals with Staphylococcus aureus. As to the kind of experiment: Antimicrobial activity against Staphylococcus aureus ATCC 29213 by CLSI method. In kind it is functional, organism-based.
The test system of assay [2] is Staphylococcus aureus. As to the kind of experiment: Antimicrobial activity against methicillin-resistant Staphylococcus aureus ATCC 43300 by CLSI method. It is filed as functional, organism-based.
In the next assay the test system is Escherichia coli. Nature of the assay: Antimicrobial activity against Escherichia coli ATCC 35218 by CLSI method. In kind it is functional, organism-based.
A short description of assay [3]: Inhibition of beta-hematin formation. It is filed as functional.
A further assay concerns Aspergillus fumigatus. As to the kind of experiment: Antifungal activity against Aspergillus fumigatus. It is filed as functional, organism-based. In short, it runs like this:
(§1)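 Yeasts and A. fumigatus were tested by broth microdilution following the NCCLS antifungal standards. The highest test concentration was 20.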

Assay [4] has as its system Candida albicans. As to the kind of experiment: Antifungal activity against Candida albicans at 20 ug/ml. It is filed as functional, organism-based. In short, it runs like this: (§2)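 Broth dilution antifungal testing followed the NCCLS reference method for yeasts, with 20 as the highest test concentration. MIC was the lowest concentration with no detectable growth. MFC was the lowest concentration killing the organism.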

Assay [5] has as its system Candida albicans. Nature of the assay: Fungicidal activity against Candida albicans at 20 ug/ml. It is filed as functional, organism-based. In short, it runs like this: as §2
Another assay deals with Pseudomonas aeruginosa. Nature of the assay: Antimicrobial activity against Pseudomonas aeruginosa ATCC 27853 by CLSI method. It is filed as functional, organism-based. In short, it runs like this: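 Antibacterial testing used CLSI/NCCLS broth dilution for aerobically growing bacteria, with 20 as the highest test concentration.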
The test system of a further assay is Vero. Nature of the assay: Cytotoxicity against african green monkey Vero cells upto 23.8 […] by neutral dye assay. In kind it is cell-based, Chlorocebus sabaeus. In short, it runs like this:
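Vero monkey kidney cells were exposed to compound up to a highest concentration of 23.8, with viability read by neutral red uptake.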

Assay [6] relates to Plasmodium falciparum. Nature of the assay: Antimalarial activity against chloroquine-sensitive Plasmodium falciparum D6 assessed as plasmodial LDH activity. In kind it is functional, organism-based.
The subject of assay [7] is Plasmodium falciparum. Nature of the assay: Antimalarial activity against chloroquine-resistant Plasmodium falciparum W2 assessed as plasmodial LDH activity. It is filed as functional, organism-based.
The subject of assay [8] is Mycobacterium intracellulare. As to the kind of experiment: Antimicrobial activity against Mycobacterium intracellulare ATCC 23068 by Franzblau method. It is filed as functional, organism-based.
The test system of a further assay is Cryptococcus neoformans. Nature of the assay: Antifungal activity against Cryptococcus neoformans. It is filed as functional, organism-based. In short, it runs like this: as §1
[9] abbreviates: Leishmania donovani, read-out: IC50.

For the compound `N=C(N)c1ccc(OCCCCCOc2ccc(C(=N)N)cc2)cc1` [PENTAMIDINE], in the assay on Leishmania donovani (Leishmania donovani), it took 3.8 µg/mL (≈ 11.2 µM) to reach the 90% level (IC90).
As for `COc1cc(NC(C)CCCNC(=O)[C@@H](CCCCN)NC(=O)[C@H](N)CCCCN)c2ncccc2c1` (stereo not given in full), the outcome in the assay with Staphylococcus aureus [1], with Staphylococcus aureus [2], in the assay with Escherichia coli, in the assay on Aspergillus fumigatus, in the assay on Candida albicans [4] and in the assay on Candida albicans [5] was inactive. The outcome (in the assay with Pseudomonas aeruginosa; in assay [8]) was inactive. Also, the IC50 in [3] was 310 µM; in the assay with Vero, “Non-toxic”; in the assay on Leishmania donovani (setting [9]), 3.5 µg/mL (≈ 6.79 µM); in the assay with Plasmodium falciparum [6], “Not Active”; with Plasmodium falciparum [7] it was “Not Active”; with Cryptococcus neoformans, 3.5 µg/mL (≈ 6.79 µM). The compound further showed an IC90 with Leishmania donovani (Leishmania donovani) of 7 µg/mL (≈ 13.6 µM). This compound also returned an MFC in the assay on Cryptococcus neoformans of 5 µg/mL (≈ 9.7 µM). Also, it took 5 µg/mL (≈ 9.7 µM) to inhibit growth in the assay with Cryptococcus neoformans (MIC).
With `COc1cc(NC(C)CCCNC(=O)C[C@H](NC(=O)[C@@H](N)CCCN)C(=O)O)c2ncccc2c1` (stereo not given in full), the result (with Staphylococcus aureus [1]; with Staphylococcus aureus [2]; in the assay with Escherichia coli; with Pseudomonas aeruginosa; in assay [8]) was inactive.
With `COc1cc(NC(C)CCCNC(=O)CC[C@@H](NC(=O)[C@H](N)CCCCN)C(=O)O)c2ncccc2c1` (stereo not given in full), the outcome (in the assay on Staphylococcus aureus [1]; with Staphylococcus aureus [2]; with Escherichia coli; in the assay with Pseudomonas aeruginosa; in [8]) was inactive. The IC50 in [3] was greater than 1000 µM; in the assay on Vero it was “Non-toxic”; in the assay with Leishmania donovani (setting [9]), 20.1 µg/mL (≈ 38.9 µM); with Plasmodium falciparum [6] it was “Not Active”; in the assay with Plasmodium falciparum [7], “Not Active”. In the assay with Leishmania donovani (Leishmania donovani), this compound had an IC90 of 36 µg/mL (≈ 69.7 µM).
Take `COc1cc(NC(C)CCCNC(=O)C[C@@H](NC(=O)[C@H](N)CCCN)C(=O)O)c2ncccc2c1` (stereo not given in full): the outcome in the assay with Staphylococcus aureus [1], in the assay on Staphylococcus aureus [2], in the assay on Escherichia coli, in the assay with Aspergillus fumigatus, in the assay on Candida albicans [4] and in the assay on Candida albicans [5] was inactive. The result (with Pseudomonas aeruginosa; in assay [8]) was inactive. In addition, the IC50 in [3] was greater than 1000 µM; in the assay on Vero, “Non-toxic”; in the assay with Leishmania donovani, “Not Active”; with Plasmodium falciparum [6], “Not Active”; with Plasmodium falciparum [7], “Not Active”; in the assay on Cryptococcus neoformans, 7 µg/mL (≈ 14.3 µM). Besides, the IC90 result in the assay on Leishmania donovani was “inactive”. Besides, the MFC against Cryptococcus neoformans came out at 10 µg/mL (≈ 20.5 µM). Moreover, in the assay with Cryptococcus neoformans, inhibition of growth (MIC) required 10 µg/mL (≈ 20.5 µM).
On to `COc1cc(NC(C)CCCNC(=O)CC[C@H](NC(=O)[C@@H](N)CCCCN)C(=O)O)c2ncccc2c1` (stereo not given in full), for which the outcome (in the assay with Staphylococcus aureus [1]; in the assay on Staphylococcus aureus [2]; in the assay with Escherichia coli; with Pseudomonas aeruginosa; in [8]) was inactive. Also, the IC50 result was “Non-toxic” with Vero, “Not Active” in the assay with Leishmania donovani, “Not Active” in the assay on Plasmodium falciparum [6] and “Not Active” with Plasmodium falciparum [7]. Also, in the assay on Leishmania donovani, the IC90 entry is “inactive”.
As to `COc1cc(NC(C)CCCNC(=O)NCCCC[C@H](N)C(=O)O)c2ncccc2c1` (stereo not given in full), the result (in the assay with Staphylococcus aureus [1]; in the assay with Staphylococcus aureus [2]; in the assay with Escherichia coli; in the assay on Pseudomonas aeruginosa; in assay [8]) was inactive. In addition, the IC50 in [3] was greater than 1000 µM; in the assay with Vero, “Non-toxic”; with Leishmania donovani, “Not Active”; with Plasmodium falciparum [6], “Not Active”; with Plasmodium falciparum [7], “Not Active”. The IC90 entry in the assay with Leishmania donovani is “inactive”.
Turning to `COc1cc(NC(C)CCCNC(=O)CC[C@@H](NC(=O)[C@H](N)CCCN)C(=O)O)c2nc(C(C)(C)C)ccc2c1` (stereo not given in full), the result (with Staphylococcus aureus [1]; in the assay on Staphylococcus aureus [2]; in the assay with Escherichia coli; in the assay on Pseudomonas aeruginosa; in assay [8]) was inactive. The IC50 is greater than 1000 µM in [3]; “Non-toxic” in the assay with Vero; “Not Active” with Leishmania donovani; “Not Active” with Plasmodium falciparum [6]; “Not Active” in the assay on Plasmodium falciparum [7]. Also, the IC90 result with Leishmania donovani was “inactive”.
For `COc1cc(NC(C)CCCNC(=O)CC[C@H](NC(=O)[C@@H](N)CCCN)C(=O)O)c2ncccc2c1` (stereo not given in full), the result (in the assay on Staphylococcus aureus [1]; in the assay with Staphylococcus aureus [2]; in the assay with Escherichia coli; in the assay on Pseudomonas aeruginosa; in assay [8]) was inactive. Moreover, the IC50 in assay [3] is greater than 1000 µM; in the assay on Vero it was “Non-toxic”; in the assay on Leishmania donovani, “Not Active”; in the assay on Plasmodium falciparum [6], “Not Active”; with Plasmodium falciparum [7], “Not Active”. Also, the IC90 entry in the assay with Leishmania donovani was “inactive”.
For the compound `COc1cc(NC(C)CCCN)c2ncccc2c1` (stereo not given) [PRIMAQUINE], the IC50 was greater than 1000 µM in [3] and “Non-toxic” with Vero. Further, the IC90 entry with Leishmania donovani was “inactive”.
For the compound `COc1cc(NC(C)CCCNC(=O)NCCC[C@@H](N)C(=O)O)c2ncccc2c1` (stereo not given in full), the result (in the assay with Staphylococcus aureus [1]; in the assay with Staphylococcus aureus [2]; with Escherichia coli; in the assay on Pseudomonas aeruginosa; in [8]) was inactive. Also, the IC50 in assay [3] is greater than 1000 µM; with Vero it was “Non-toxic”; in the assay with Leishmania donovani, “Not Active”; in the assay on Plasmodium falciparum [6], “Not Active”; in the assay with Plasmodium falciparum [7], “Not Active”. Moreover, in the assay with Leishmania donovani, the IC90 entry was “inactive”.
Consider `COc1cc(NC(C)CCCNC(=O)CC[C@@H](NC(=O)[C@H](N)CCCNC(=N)N)C(=O)O)c2nc(C(C)(C)C)ccc2c1` (stereo not given in full), for which the outcome (in the assay on Staphylococcus aureus [1]; in the assay on Staphylococcus aureus [2]; with Escherichia coli; in the assay with Pseudomonas aeruginosa; in assay [8]) was inactive. In addition, the IC50 in [3] is greater than 1000 µM; in the assay on Vero it was “Non-toxic”; with Leishmania donovani it was “Not Active”; in the assay with Plasmodium falciparum [6], “Not Active”; in the assay with Plasmodium falciparum [7] it was “Not Active”. Further, the IC90 entry in the assay on Leishmania donovani was “inactive”.
In the case of `COc1cc(NC(C)CCCNC(=O)NCCCC[C@H](N)C(=O)O)c2nc(C(C)(C)C)ccc2c1` (stereo not given in full), the outcome (in the assay with Staphylococcus aureus [1]; with Staphylococcus aureus [2]; in the assay on Escherichia coli; with Pseudomonas aeruginosa; in assay [8]) was inactive. Further, the IC50 in assay [3] was greater than 1000 µM; with Vero it was “Non-toxic”; with Leishmania donovani, “Not Active”; in the assay with Plasmodium falciparum [6] it was “Not Active”; in the assay with Plasmodium falciparum [7] it was “Not Active”. The IC90 entry with Leishmania donovani was “inactive”.
As for `COc1cc(NC(C)CCCNC(=O)CC[C@@H](NC(=O)[C@H](N)CCCNC(=N)N)C(=O)O)c2ncccc2c1` (stereo not given in full), the outcome (in the assay on Staphylococcus aureus [1]; with Staphylococcus aureus [2]; in the assay with Escherichia coli; with Pseudomonas aeruginosa; in assay [8]) was inactive. The IC50 is greater than 1000 µM in assay [3]; “Non-toxic” in the assay with Vero; “Not Active” in the assay with Leishmania donovani; “Not Active” in the assay on Plasmodium falciparum [6]; “Not Active” with Plasmodium falciparum [7]. The IC90 result with Leishmania donovani was “inactive”.
Take `COc1cc(NC(C)CCCNC(=O)CC[C@@H](NC(=O)[C@H](N)CCCN)C(=O)O)c2ncccc2c1` (stereo not given in full): the result (in the assay with Staphylococcus aureus [1]; with Staphylococcus aureus [2]; with Escherichia coli; in the assay on Pseudomonas aeruginosa; in assay [8]) was inactive. Moreover, the half-maximal inhibitory concentration (IC50) is greater than 1000 µM in assay [3]; “Non-toxic” in the assay with Vero; “Not Active” in the assay with Leishmania donovani; “Not Active” with Plasmodium falciparum [6]; “Not Active” in the assay with Plasmodium falciparum [7]. In the assay on Leishmania donovani, the IC90 entry was “inactive”.
Turning to `COc1cc(NC(C)CCCNC(=O)C[C@@H](NC(=O)[C@H](N)CCCCN)C(=O)O)c2nc(C(C)(C)C)ccc2c1` (stereo not given in full), the outcome (in the assay with Staphylococcus aureus [1]; with Staphylococcus aureus [2]; in the assay on Escherichia coli; with Pseudomonas aeruginosa; in [8]) was inactive. For the same compound, the IC50 in assay [3] was greater than 1000 µM; in the assay with Vero, “Non-toxic”; in the assay on Leishmania donovani, “Not Active”; with Plasmodium falciparum [6], “Not Active”; in the assay on Plasmodium falciparum [7], “Not Active”. The IC90 entry with Leishmania donovani is “inactive”.
Compound `COc1cc(NC(C)CCCN)c2nc(C(C)(C)C)ccc2c1` (stereo not given) gave an IC50 in [3] of 2.9 µM.
In turn, `O=C(O)c1cn(C2CC2)c2cc(N3CCNCC3)c(F)cc2c1=O` [CIPROFLOXACIN] displayed an MIC in [8] of 0.63 µg/mL (≈ 1.9 µM).
